The entries come from a sample that favours hits as a whole.
UPR CHOP act – apoptotic UPR (CHOP) activation. CHO-CHOP luciferase reporter, luminescence; percent of tunicamycin response over DMSO baseline. activation, % at 10 µM. actives 0.34% (n = 330,000). AID 449763;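 active = at 10 µM dose, activation of 40% or more, normalized to positive control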;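 note: 100% = tunicamycin at 10 µg/mL and 0% = DMSO alone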
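Test system: CHO CHOP reporter cells. Input: 500 CHO-CHOP cells per well. Medium: F12 with 10% FBS. Technique: luciferase luminescence. Measure: percent activation relative to tunicamycin control. Dosing: 10 µM compound, 0.5% DMSO. Timing: 16-18 h cell attachment, then 6 h compound exposure, 37 °C.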
Bfl-1 A1 inh – inhibitors of the anti-apoptotic protein A1, read as caspase activation. MEF A1-2A-BIM cells, Caspase-Glo 3/7 luminescence, 3 h; percent of clofoctol response, vehicle zero. caspase activation, % (test concentration not listed). actives 0.066% (n = 330,000);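 active = over half of replicate activation scores above 10%, or exactly half above 10 with the replicate mean above 10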
XBP1 UPR activ – activators of adaptive arm of unfolded protein response (XBP1). CHO-XBP1 luciferase reporter, IRE1-XBP1 UPR activation, luminescence; percent of tunicamycin response, DMSO as zero. activation, % at 20 µM. actives 0.33% (n = 330,000);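 active = versus positive control, 20 µM dose yields 30% or more activation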;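 note: 100% = tunicamycin at 10 µg/mL and 0% = DMSO only wells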
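Material: IRE1-XBP1 luciferase reporter CHO line / Quantity: one thousand reporter cells per well / Buffer or medium: F12 with 10% serum / Compound: 20 µM single concentration, DMSO 1% / Times: 6 h treatment, 37 °C / Detection: Steady-Glo luciferase glow luminescence, 10 min after reagent addition / Benchmarks: tunicamycin high, DMSO low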
CHOP inhibitor – CHOP inhibition in unfolded protein response | CHO-K1 CHOP-promoter luciferase, tunicamycin-induced, 15-18 h | inhibition, % at 10 µM | actives 3.8% (n = 220,000) | AID 2732;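 active = compounds that reduced the stress-induced luciferase reporter signal by more than about 70% of percent inhibition, limit read from the data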;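 note: 0% = tunicamycin plus vehicle and 100% = wells without tunicamycin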
CHOP UPR conf – confirmation of apoptotic unfolded protein response (CHOP) activators. shares compounds with UPR CHOP act. CHO-CHOP cells, CHOP-luciferase reporter luminescence; percent of tunicamycin response, DMSO as zero. activation, % at 10 µM. actives 64% (n = 1,000); in the data active = activation above about 33%;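 note: 0% = DMSO wells and 100% = tunicamycin 10 µg/mL wells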
XBP1 UPR conf – adaptive UPR (XBP1) activation, confirmed | shares compounds with XBP1 UPR activ | CHO-XBP1 IRE1-XBP1 luciferase reporter, luminescence | activation, % at 20 µM | actives 63% (n = 1,000);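 active = reporter signal at least 30% of the positive control's activation in two or more of four replicate wells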;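 note: plate controls were DMSO negative control for no effect and tunicamycin 10 µg/mL positive control for full effect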
Starred values were filed as active, the others as inactive; / = no result given.

SMILES | UPR CHOP act | Bfl-1 A1 inh | XBP1 UPR activ | CHOP inhibitor | CHOP UPR conf | others
N=Cc1c(O)n(-c2cccc(Cl)c2)c(=O)[nH]c1=O | 40.1* | 0.6 | -2.3 | 19.2 | -1.1
CCN(CC)c1ccc(N=Cc2c(O)n(-c3ccc(Cl)cc3)c(=O)[nH]c2=O)cc1 | 31.3 | -0.7 | 166.9* | 47.9 | / | XBP1 UPR conf=48.3*
O=c1c2ccccc2nc(/C=C/c2ccc([N+](=O)[O-])o2)n1-c1ccc(O)cc1 | 93.6* | / | 20.6 | -129.0 | 37.4*
C=C1C(=O)O[C@@H]2C[C@@H](C)[C@H]3C=CC(=O)[C@]3(O)C[C@@H]12 | 60.5* | -0.5 | -3.8 | -20.1 | 23.8
CO[C@H]1CC=C2CCN3CCC4=C(CC(=O)OC4)[C@]23C1 | 3.0 | -1.4 | -1.5 | -9.4 | /
O=c1[nH]c(=O)n(-c2cccc(Cl)c2)c(O)c1/C=N/c1ccccn1 | -1.5 | -0.3 | -3.5 | 33.4 | /
CC(C)N1CC=C(c2c[nH]c3ccccc23)CC1 | -4.2 | -0.1 | 48.2* | 25.0 | / | XBP1 UPR conf=0.4
COc1cccc(NP(=O)(Oc2ccccc2)Oc2ccccc2)c1 | -0.9 | -0.1 | -1.7 | 15.6 | /
C=C(C)[C@@]12OC3(c4ccccc4)O[C@@H]1C1[C@@H]4O[C@]4(CO)[C@@H](O)[C@]4(O)C(=O)C(C)=C[C@H]4[C@@]1(O3)[C@H](C)[C@H]2OC(=O)/C=C/C=C/c1ccccc1 (stereo partly drawn) | 35.8 | 0.2 | 47.0* | / | / | XBP1 UPR conf=60.9*
Nc1c(C(=O)NCCN2CCOCC2)c2nc3ccccc3nc2n1Cc1ccccc1 | 0.0 | 0.2 | -5.1 | 34.1 | /
CCN1CCN(C(=O)Cc2ccc(C)cc2)CC1 | 5.6 | 1.2 | -2.2 | / | /
Cc1c(C)c2ccc(OCC(=O)N3C[C@H]4C[C@@H](C3)c3cccc(=O)n3C4)c(C)c2oc1=O | 0.4 | 0.4 | -0.8 | / | /
Cc1cccc(-n2c(/C=C/c3ccc([N+](=O)[O-])o3)nc3ccccc3c2=O)c1 | 42.9* | -0.3 | 11.9 | -84.7 | 36.9*
CCCCn1c(O)c(C=NCCCn2ccnc2)c(=O)[nH]c1=O | -2.7 | -0.1 | -8.6 | -3.7 | /
Cc1ccc(-c2cc(-c3ccc(C)cc3)[n+](-c3ccccc3)c(-c3ccc(C)cc3)c2)cc1 | 54.7* | -1.2 | 6.6 | / | 69.0*
CCCCCc1nc2c(c(=O)c3ccccc3n2C)c(=O)n1C1CCCCCC1 | 12.2 | 0.2 | 61.2* | 102.9* | / | XBP1 UPR conf=46.1*
Cc1cc(N(CCCl)CCCl)ccc1/C=N/N=C(\N)c1cnccn1 | 4.3 | 0.0 | 6.4 | / | /
CCCCC(C)C(OC(=O)CC(CC(=O)O)C(=O)O)C(CC(C)CC(O)CCCCC(O)CC(O)C(C)N)OC(=O)CC(CC(=O)O)C(=O)O (stereo not drawn) | 0.3 | -1.0 | -1.6 | 23.4 | /
O=C1NC(=S)NC(=O)C1=Cc1ccc(Br)s1 | 71.7* | 0.2 | -4.5 | / | 118.7*
COc1ccc(CCn2c(O)c(C=NCc3ccc4c(c3)OCO4)c(=O)[nH]c2=O)cc1OC | -0.8 | -0.3 | -1.1 | 27.1 | /
CCCCCCNC(=O)N[C@@H](Cc1ccc(O)cc1)C(=O)NCCC[C@H]1CN2C(=NC[C@H]2C)N1CC1CCC1 | 5.4 | -0.3 | 3.4 | -25.1 | /
Cc1ccc(-c2cc(-c3ccccc3)cc(-c3ccccc3)[n+]2-c2ccccc2)cc1 | 29.3 | -0.3 | -3.9 | / | /
O=c1[nH]c(=S)n(Cc2ccc(F)cc2)c(O)c1C=NCCCn1ccnc1 | 0.7 | -0.6 | -4.0 | 12.5 | /
CCC(=O)OC(Cc1ccccc1)(c1ccccc1)[C@H](C)CN(C)C (stereo partly drawn) | -0.8 | / | -2.7 | / | /
O=C1NC(=O)N(c2ccccc2)C(=O)/C1=C\C=C\c1ccccc1 | 174.7* | 1.8 | -1.0 | 80.9* | 63.5*
CCc1ccc(N2C(=O)NC(=O)/C(=C\C=C\c3ccco3)C2=O)cc1 | 166.8* | 2.6 | -4.3 | 108.2* | 228.9*
Cc1ccc(N2C(=O)NC(=O)/C(=C/C=C/c3ccco3)C2=O)cc1 | 168.3* | 0.4 | -3.9 | 101.5* | 119.0*
